# Source: PubChem (several laboratories)
# HCV core dimer: HCV core protein dimerization inhibition | inhibition, % at 5 µM | hit rate 0.33% among 300,000 | TR-FRET GST/Flag-core106 dimerization, 1536-well;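 active means inhibition above the mean of all tested compounds plus 3 SD, set per screening campaign, cut at about 45% in these data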
#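 System – GST-tagged and Flag-tagged HCV core protein residues 1-106 · Repeats – one well for each compound · Technique – TR-FRET 671 and 617 nm emission · Doses – one concentration, 5 µM, in 0.5% DMSO · Times – 4 h, 22.5 °C incubation · Also added – Eu donor and XL665 acceptor anti-tag antibodies · Measure – percent inhibition of core106 dimerization signal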
# ABHD5 PLIN5 PPI: inhibitors of human ABHD5-perilipin-5 interaction; Q00G26+Q8WTS1; Split G. princeps luciferase complementation, luminescence, 4 h; inhibition, % at 4 µM; hit rate 0.78% among 360,000; AID 602281;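 active means inhibition above the mean inhibition across every tested compound plus 3 SD, cut at about 22% in these data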;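 further: 0% = DMSO only wells and the 100% control is not disclosed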
# Target sequence (Q00G26 whole entry, looked up): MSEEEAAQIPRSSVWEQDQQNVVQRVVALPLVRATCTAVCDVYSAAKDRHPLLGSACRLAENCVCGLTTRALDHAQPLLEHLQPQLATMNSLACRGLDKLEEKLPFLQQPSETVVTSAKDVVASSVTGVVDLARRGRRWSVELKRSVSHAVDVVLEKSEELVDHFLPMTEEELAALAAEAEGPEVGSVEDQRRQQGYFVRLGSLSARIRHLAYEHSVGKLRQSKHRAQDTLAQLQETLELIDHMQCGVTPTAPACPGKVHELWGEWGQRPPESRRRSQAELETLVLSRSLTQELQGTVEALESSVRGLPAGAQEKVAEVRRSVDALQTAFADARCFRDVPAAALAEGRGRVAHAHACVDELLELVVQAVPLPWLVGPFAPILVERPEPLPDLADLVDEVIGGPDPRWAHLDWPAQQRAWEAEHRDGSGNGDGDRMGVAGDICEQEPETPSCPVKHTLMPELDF
# Target sequence (Q8WTS1 whole entry, looked up): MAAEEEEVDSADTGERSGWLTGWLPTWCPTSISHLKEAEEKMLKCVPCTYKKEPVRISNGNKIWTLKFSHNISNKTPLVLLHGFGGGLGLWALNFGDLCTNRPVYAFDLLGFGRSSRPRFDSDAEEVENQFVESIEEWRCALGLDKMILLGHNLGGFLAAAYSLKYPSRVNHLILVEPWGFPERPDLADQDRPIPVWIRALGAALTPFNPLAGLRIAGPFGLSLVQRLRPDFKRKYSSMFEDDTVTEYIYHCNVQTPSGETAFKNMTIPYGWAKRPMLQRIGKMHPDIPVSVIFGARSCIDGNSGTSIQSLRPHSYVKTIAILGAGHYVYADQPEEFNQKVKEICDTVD
# rCAG RNA binder: r(CAG) repeat RNA binding. hit rate 1.3% among 370,000. TO-PRO-1 dye displacement fluorescence. inhibition, % at 3 µM;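 active means inhibition above the plate cutoff, the mean of all test compounds on that plate plus 3 SD, cut at about 35% in these data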;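 further: 0% = DMSO alone and 100% = 100 µM mitoxantrone as full dye displacement; higher means more dye released from RNA so lower well fluorescence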
# NadD inh: inhibitors of Staphylococcus aureus NadD; purified NadD enzyme, colorimetric absorbance read-out; inhibition, % at 20 µM; hit rate 0.78% among 360,000; AID 602399; in the data active means inhibition above about 26%
# rCAG bind conf: r(CAG) RNA repeat binding, confirmation; hit rate 70% among 4,300; inhibition, % at 3 µM; TO-PRO-1 dye displacement fluorescence; shares compounds with rCAG RNA binder;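 active means inhibition above a per-plate cutoff, the mean inhibition of sample wells plus 3 SD, cut at about 35% in these data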;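 further: loss of TO-PRO-1 fluorescence as compound displaces dye from 1x1 AA loop RNA; 0% = DMSO only wells and 100% = 100 µM mitoxantrone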
# dCAG dye counter: disrupts DNA CAG TO-PRO-1 complex, flagging rCAG hits; shares compounds with rCAG RNA binder; d(CAG) DNA oligo TO-PRO-1 dye displacement, fluorescence; inhibition, % at 3 µM; hit rate 94% among 4,300; AID 652068;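 active means inhibition above its plate's cutoff, the mean test-well inhibition plus 3 SD, cut at about 4.8% in these data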;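 further: 0% = DNA dye mix with DMSO and 100% = 100 µM mitoxantrone; hits displace the dye from DNA and so lower well fluorescence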
# DNA CAG DR: disrupts DNA CAG TO-PRO-1 complex in dose response; shares compounds with rCAG RNA binder; DNA CAG/GTC duplex TO-PRO-1 dye displacement fluorescence; AID 686960; IC50, µM; hit rate 20% among 250; in the data active means IC50 below about 10 µM
# * hit, by the source's call; i = inactive; nt = no result shown. A selection: hits, their analogues and other compounds. The true share with any hit is near 2.6%.
SMILES,HCV core dimer,ABHD5 PLIN5 PPI,rCAG RNA binder,NadD inh,rCAG bind conf,dCAG dye counter,others
O=C(NNS(=O)(=O)c1cccc(Cl)c1)c1cc(-c2ccc(F)cc2)nc2ccccc12,9.1,-0.6,43.8*,6.4,44.0*,15.0*,
CCOc1ccc(CCN2C(=S)N([C@@H](CC(C)C)CN3CCC[C@@H]3CN3C(=S)NC[C@@H]3CC(C)C)C[C@@H]2Cc2ccc(O)cc2)cc1,nt,11.0,13.8,20.0,nt,nt,
COc1cccc(-c2ncn(CCc3ccccc3OC)c2CC(C)C)c1,nt,nt,1.7,nt,nt,nt,
CCCCCc1cc(=O)oc2c(C(CCN3CCCC3)c3ccc(N(C)C)cc3)c(OC)cc(OC)c12 (configuration not stated),0.0,9.2,5.5,11.5,nt,nt,
CCOc1cc(/C=C2/SC(=S)NC2=O)ccc1OC(=O)c1ccco1,5.0,12.1,71.8*,8.3,78.9*,42.7*,
COc1cccc(/C=C2\Oc3cc(OCC(=O)N4CCC[C@H]4C(=O)O)ccc3C2=O)c1,5.0,-3.7,37.4*,7.6,43.6*,12.8*,
Nc1ccc2c(O)cc(S(=O)(=O)O)cc2c1,nt,-45.6,86.7*,3.7,34.1,9.7*,
COc1ccc(S[C@]2(C(=O)N3CCCC3)CC(=O)N(C(=O)CCc3ccccc3)[C@@H]2c2ccc(OC)cc2)cc1,nt,nt,9.3,nt,nt,nt,
COc1cc(/C=C2\C(=N)N3N=C(S(C)(=O)=O)SC3=NC2=O)ccc1OS(=O)(=O)c1ccc(C)cc1,24.6,7.4,50.8*,16.9,86.8*,58.7*,
CN1CCN(S(=O)(=O)c2cccc(C(=O)Nc3sc4c(c3-c3nc5ccccc5[nH]3)CCCC4)c2)CC1,25.1,-1.3,37.8*,17.6,29.1,19.5*,
C#CCN(C[C@H]1[C@H](OC(=O)Nc2cccs2)[C@H](OC(=O)Nc2cccs2)CN(C(=O)OC(C)C)N1C(=O)OC(C)C)S(=O)(=O)c1ccc(C)cc1,nt,nt,18.8,nt,nt,nt,
NC1=NC(=O)/C(=C\c2ccc(-c3ccc(Cl)cc3)o2)S1,-19.1,5.2,47.8*,15.4,22.1,8.6*,
N#C/C(=C\c1ccc(-c2ccc(F)cc2)o1)C(=O)Nc1nc(-c2cccs2)cs1,43.8,-3.8,36.0*,26.0,21.8,10.8*,
C[C@H](O)[C@@H]1CN2CCc3c([nH]c4cccc(-c5ccccc5)c34)[C@@H]2C[C@@H]1N(C)C(=O)C1CCCCC1,nt,nt,8.3,nt,nt,nt,
O=[N+]([O-])c1cccc(-c2cc3ccccc3[nH]2)c1,4.2,-9.9,9.5,-3.8,nt,nt,
CC1CCCCC1NC(=O)C1CCC(CNS(=O)(=O)c2ccc3c(c2)C(C)(C)C(=O)N3C)CC1 (configuration not stated),nt,0.1,-0.2,0.4,nt,nt,
CCOC(=O)c1sc(NC(=O)Nc2ccc(F)cc2)nc1C,-2.1,-4.1,47.1*,0.7,33.9,23.1*,
Cc1ccc(S(=O)(=O)Oc2ccccc2/C=C2\SC(=O)NC2=O)cc1,16.5,3.8,42.0*,-1.1,30.2,7.4*,
CC(=O)C1C(=O)c2c(cccc2[N+](=O)[O-])C1=Nc1ccc(S(N)(=O)=O)cc1 (configuration not stated),7.6,-3.8,37.7*,4.5,28.1,13.4*,
CC(=O)O[C@@H]1CCC[C@@]2(C(=O)N(Cc3ccccc3)c3ccc(-c4c(C)noc4C)cc32)[C@H]1NC(=O)CCc1ccccc1,nt,nt,8.7,nt,nt,nt,
CCOc1ccc(OCC(=O)Nc2ccc(N3CCCCC3)cc2)cc1,1.8,-5.5,-4.2,-1.9,nt,nt,
CCOC(=O)c1csc(NC(=O)Nc2cccc(Cl)c2)n1,8.7,-1.0,59.2*,2.0,49.8*,28.0*,
NCc1csc(NC(=O)Nc2cccc(Cl)c2)n1,nt,-3.8,34.8*,4.7,9.5,8.4*,
C#CCNC(=O)C[C@H]1C[C@@]2(C(=O)OC)C(=C[C@H](C(C)(C)C)O[C@@H]2C)N(CCc2ccc(OC)c(OC)c2)C1=O,nt,nt,-2.0,nt,nt,nt,
O=C(CN1CCN(C(c2ccccc2)c2ccccc2)CC1)N1CCOCC1,-1.9,-0.3,-10.9,2.7,nt,nt,
Cc1nc(Sc2ccccc2)c(C#N)c(C)c1[N+](=O)[O-],1.9,0.9,0.1,1.8,nt,nt,
NC(=O)c1c(NC(=O)COC(=O)c2ccc(O)c(Cl)c2)sc2c1CCCC2,nt,-2.5,39.2*,22.5,42.5*,15.4*,
C#CCCN([C@@H](CC(C)C)C(=O)OC)S(=O)(=O)c1ccc(F)cc1Br,nt,nt,-3.2,nt,nt,nt,
